SMILES strings stand for the structures. Converted amounts (≈) assume the structure as drawn.

The first test relates to Streptococcus pneumoniae. Description: Antimicrobial activity against Streptococcus pneumoniae R6 by broth microdilution method. Type of test: functional.
Conditions: not given
For orientation: Dilution methods test growth across graded concentrations, often in twofold steps.
With `N[C@@H](Cc1ccc(O)cc1)C(=O)N[C@H](C(=O)O)[C@H]1[C@H](O)[C@](O)(CO)[C@@H](O)CN1O`, the MIC – broadly, the smallest concentration in the dilution series that meets the test's criterion for growth inhibition – was above 64 µg/mL.

Another test concerns Candida albicans. Description: Antimicrobial activity against Candida albicans ATCC 10231 after 48 hrs by MTT assay. Type of test: functional. To be noted: ATCC 10231, 48 h. In outline:
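Antifungal MTT colorimetric microdilution in RPMI-1640 medium. Compounds serially diluted in sterile medium (50% v/v DMSO in PBS). Inoculum approx. 10⁵ cfu/mL, plates at 27 °C for 48 h. Then PBS with 2 mg/mL MTT added, 4–5 h at room temperature. After a further 12 h, OD read at 550 nm to give MIC₅₀.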
(In general: Tetrazolium assays rely on reduction of a dye to a coloured formazan, in cell work by metabolically active cells.)
Turning to `COc1ccc(C2=C(N3CCCC3)COC2=O)cc1OC`, the MIC50 (commonly the lowest concentration that inhibits either 50% of growth or 50% of the strains tested, depending on the study) was above 100 µg/mL.
On to `O=C1OCC(N2CCCCC2)=C1c1ccc(Br)cc1`, for which the MIC50 was 74.4 µg/mL (≈ 231 µM).
`O=C1OCC(N2CCOCC2)=C1c1cccc(Cl)c1` returned an MIC50 of 74.6 µg/mL (≈ 267 µM).
As for `COc1ccc(C2=C(NCc3ccccc3)COC2=O)cc1OC`, the MIC50 is above 100 µg/mL.
In turn, `CC(=O)N1CCN(c2ccc(OCC3COC(Cn4ccnc4)(c4ccc(Cl)cc4Cl)O3)cc2)CC1` (configuration not stated) [KETOCONAZOLE] returned an MIC50 of 4.4 µg/mL (≈ 8.28 µM).
With `O=C1OCC(NCCN2CCOCC2)=C1c1cccc(Cl)c1`, the MIC50 was 21.3 µg/mL (≈ 66 µM).
Still for that read-out and setting: the result for `O=C1OCC(NNc2ccc([N+](=O)[O-])cc2)=C1c1ccc(Br)cc1` reads 5.2 µg/mL (≈ 13.3 µM); that for `CCCCNC1=C(c2ccc(Br)cc2)C(=O)OC1`, above 100 µg/mL; that for `O=C1OCC(N2CCOCC2)=C1c1ccc(Br)cc1`, 89.7 µg/mL (≈ 277 µM).
On the same count and under the same terms, the result for `CCCNC1=C(c2ccc(Br)cc2)C(=O)OC1` reads above 100 µg/mL.
In the case of `COc1ccc(C2=C(N3CCCCC3)COC2=O)cc1OC`, the MIC50 is above 100 µg/mL.
Consider `O=C1OCC(N2CCNCC2)=C1c1ccc(Br)cc1`, for which the MIC50 was found to be 77.4 µg/mL (≈ 239 µM).
On to `CN1CCN(C2=C(c3cccc(Cl)c3)C(=O)OC2)CC1`, for which the MIC50 was above 100 µg/mL.
With `O=C1OCC(NCc2ccccc2)=C1c1ccc(Br)cc1`, the MIC50 was above 100 µg/mL.
With `CCCNC1=C(c2cccc(Cl)c2)C(=O)OC1`, the MIC50 was above 100 µg/mL.
Still for that read-out and setting: the same measure for `COc1ccc(C2=C(NC3CCCCC3)COC2=O)cc1OC`: above 100 µg/mL.

System in the next test: not listed separately
The test is described as follows: Inhibition of Staphylococcus aureus tyrosyl-tRNA synthetase by aminoacylation assay.
Conditions: not given
In outline:
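S. aureus TyrRS overexpressed in E. coli and purified (~98% by SDS–PAGE). Enzyme (0.2 nM) preincubated with a range of inhibitor concentrations for 10 min at room temperature, then prewarmed mix added at 37 °C. TCA-precipitated charged tRNA counted by scintillation; IC₅₀ is the concentration halving activity.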
With `O=C1OCC(N2CCCCC2)=C1c1ccc(Br)cc1`, the IC50 – broadly, the concentration that inhibits the measured activity by half – came out at 7700 nM.
Same read-out and setting: the same measure for `N[C@@H](Cc1ccc(O)cc1)C(=O)N[C@H](C(=O)O)[C@H]1[C@H](O)[C@](O)(CO)[C@@H](O)CN1O`: 3 nM.
The same measure, in the same setting: the result for `O=C1OCC(N2CCOCC2)=C1c1cccc(Cl)c1` reads 10800 nM; that for `O=C1OCC(NCCN2CCOCC2)=C1c1cccc(Cl)c1`, 860 nM; that for `O=C1OCC(NNc2ccc([N+](=O)[O-])cc2)=C1c1ccc(Br)cc1`, 120 nM.

In another test the test system is Bacillus subtilis. Description: Antimicrobial activity against Bacillus subtilis ATCC 6633 after 24 hrs by MTT assay. Format: functional. To be noted: ATCC 6633, 24 h. In outline:
(§1)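 MTT colorimetric broth microdilution in LB medium. Compounds serially diluted in sterile medium (50% v/v DMSO in PBS). Inoculum approx. 10⁵ cfu/mL, 37 °C for 24 h. Then 50 µL PBS with 2 mg/mL MTT added per well, 4–5 h at room temperature. After a further 12 h at room temperature, OD read at 550 nm to give MIC₅₀.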
With `COc1ccc(C2=C(N3CCCC3)COC2=O)cc1OC`, the MIC50 was above 100 µg/mL.
Still for that read-out and setting: the same measure for `O=C1OCC(N2CCCCC2)=C1c1ccc(Br)cc1`: above 100 µg/mL; for `O=C1OCC(N2CCOCC2)=C1c1cccc(Cl)c1`: 93.1 µg/mL (≈ 333 µM).
`COc1ccc(C2=C(NCc3ccccc3)COC2=O)cc1OC` returned an MIC50 above 100 µg/mL.
`O=C1OCC(NCCN2CCOCC2)=C1c1cccc(Cl)c1` yielded an MIC50 of 27.9 µg/mL (≈ 86.4 µM).
Compound `O=C1OCC(NNc2ccc([N+](=O)[O-])cc2)=C1c1ccc(Br)cc1` came in with an MIC50 of 9.5 µg/mL (≈ 24.3 µM).
Regarding `CCCCNC1=C(c2ccc(Br)cc2)C(=O)OC1`, the MIC50 was above 100 µg/mL.
In turn, `O=C1OCC(N2CCOCC2)=C1c1ccc(Br)cc1` displayed an MIC50 of 91.8 µg/mL (≈ 283 µM).
In the case of `CCCNC1=C(c2ccc(Br)cc2)C(=O)OC1`, the MIC50 is above 100 µg/mL.
`COc1ccc(C2=C(N3CCCCC3)COC2=O)cc1OC` showed an MIC50 above 100 µg/mL.
Consider `O=C1OCC(N2CCNCC2)=C1c1ccc(Br)cc1`, for which the MIC50 stood at 78.5 µg/mL (≈ 243 µM).
In the case of `CN1CCN(C2=C(c3cccc(Cl)c3)C(=O)OC2)CC1`, the MIC50 is above 100 µg/mL.
In turn, `O=C1OCC(NCc2ccccc2)=C1c1ccc(Br)cc1` gave an MIC50 above 100 µg/mL.
Turning to `CCCNC1=C(c2cccc(Cl)c2)C(=O)OC1`, the MIC50 is above 100 µg/mL.
Take `COc1ccc(C2=C(NC3CCCCC3)COC2=O)cc1OC`: the MIC50 was above 100 µg/mL.

For the next test, the system named is Escherichia coli. Description: Antimicrobial activity against Escherichia coli ATCC 35218 after 24 hrs by MTT assay. Format: functional. As to conditions: ATCC 35218, 24 h, read-out: MIC50. In outline: as §1
For `COc1ccc(C2=C(N3CCCC3)COC2=O)cc1OC`, the MIC50 was above 100 µg/mL.
In the case of `O=C1OCC(N2CCCCC2)=C1c1ccc(Br)cc1`, the MIC50 was above 100 µg/mL.
On the same count and under the same terms, the result for `O=C1OCC(N2CCOCC2)=C1c1cccc(Cl)c1` reads above 100 µg/mL.
As for `COc1ccc(C2=C(NCc3ccccc3)COC2=O)cc1OC`, the MIC50 is above 100 µg/mL.
As for `O=C1OCC(NCCN2CCOCC2)=C1c1cccc(Cl)c1`, the MIC50 is above 100 µg/mL.
For the compound `O=C1OCC(NNc2ccc([N+](=O)[O-])cc2)=C1c1ccc(Br)cc1`, the MIC50 was 79.4 µg/mL (≈ 203 µM).
As to `CCCCNC1=C(c2ccc(Br)cc2)C(=O)OC1`, the MIC50 is above 100 µg/mL.
The same measure, in the same setting: the result for `O=C1OCC(N2CCOCC2)=C1c1ccc(Br)cc1` reads above 100 µg/mL; that for `CCCNC1=C(c2ccc(Br)cc2)C(=O)OC1`, above 100 µg/mL.
`COc1ccc(C2=C(N3CCCCC3)COC2=O)cc1OC`: the MIC50 was above 100 µg/mL.
As for `O=C1OCC(N2CCNCC2)=C1c1ccc(Br)cc1`, the MIC50 was above 100 µg/mL.
As for `CN1CCN(C2=C(c3cccc(Cl)c3)C(=O)OC2)CC1`, the MIC50 is above 100 µg/mL.
`O=C1OCC(NCc2ccccc2)=C1c1ccc(Br)cc1`: the MIC50 is above 100 µg/mL.
Consider `CCCNC1=C(c2cccc(Cl)c2)C(=O)OC1`, for which the MIC50 is above 100 µg/mL.
With `COc1ccc(C2=C(NC3CCCCC3)COC2=O)cc1OC`, the MIC50 is above 100 µg/mL.

Another test deals with Staphylococcus aureus. The test is described as follows: Antimicrobial activity against Staphylococcus aureus ATCC 25923 after 24 hrs by MTT assay. Type of test: functional. To be noted: ATCC 25923, 24 h. In outline:
as §1
In turn, `COc1ccc(C2=C(N3CCCC3)COC2=O)cc1OC` yielded an MIC50 above 100 µg/mL.
On the same count and under the same terms, the result for `O=C1OCC(N2CCCCC2)=C1c1ccc(Br)cc1` reads 21.8 µg/mL (≈ 67.7 µM); that for `O=C1OCC(N2CCOCC2)=C1c1cccc(Cl)c1`, 25.7 µg/mL (≈ 91.9 µM); that for `COc1ccc(C2=C(NCc3ccccc3)COC2=O)cc1OC`, above 100 µg/mL.
Still for that read-out and setting: the same measure for `O=C1OCC(NCCN2CCOCC2)=C1c1cccc(Cl)c1`: 3.2 µg/mL (≈ 9.91 µM).
In turn, `O=C1OCC(NNc2ccc([N+](=O)[O-])cc2)=C1c1ccc(Br)cc1` displayed an MIC50 of 0.42 µg/mL (≈ 1.08 µM).
On the same count and under the same terms, the same measure for `CCCCNC1=C(c2ccc(Br)cc2)C(=O)OC1`: above 100 µg/mL; for `O=C1OCC(N2CCOCC2)=C1c1ccc(Br)cc1`: 42.6 µg/mL (≈ 131 µM).
Turning to `CCCNC1=C(c2ccc(Br)cc2)C(=O)OC1`, the MIC50 was found to be 87.2 µg/mL (≈ 294 µM).
`COc1ccc(C2=C(N3CCCCC3)COC2=O)cc1OC` gave an MIC50 above 100 µg/mL.
As to `O=C1OCC(N2CCNCC2)=C1c1ccc(Br)cc1`, the MIC50 stood at 54.7 µg/mL (≈ 169 µM).
Take `CN1CCN(C2=C(c3cccc(Cl)c3)C(=O)OC2)CC1`: the MIC50 was 65.2 µg/mL (≈ 223 µM).
`O=C1OCC(NCc2ccccc2)=C1c1ccc(Br)cc1`: the MIC50 turned out to be 57.6 µg/mL (≈ 167 µM).
`CCCNC1=C(c2cccc(Cl)c2)C(=O)OC1` showed an MIC50 of 52.4 µg/mL (≈ 208 µM).
On the same count and under the same terms, the result for `COc1ccc(C2=C(NC3CCCCC3)COC2=O)cc1OC` reads above 100 µg/mL.
